Results: PubChem BioAssay
Calls of active or inactive are those of the source.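 Rule for the calls, unless noted: active = mean duplicate potentiation above the buffer control mean plus 5 SD of buffer wells; inactive = the rest.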

Columns and labels:
[1] = nonspecific flux increase, KCNQ1-free cells – parental CHO cells, counter-screen for KCNQ1 potentiator project (AID 493006;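 active = duplicate-averaged activation above buffer control mean plus 5 SD of those controls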); settings: parental CHO-K1 cells, FluxOR thallium flux, at 10 µM; active compounds read high
Outline: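 Benchmarks – buffer and R-L3 controls · Assay system – untransfected host CHO-K1 cells with FluxOR thallium dye · Measure – fluorescence change ratio scaled 0% buffer, 100% R-L3 · Technique – kinetic thallium-flux fluorescence · Timing – overnight 37 °C plating, 90 min RT dye, 20 min compound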

[2] = biological target: Potassium voltage-gated channel subfamily KQT member 1 (Homo sapiens) (UniProt P51787); assay: enhancement of KCNQ1 channel thallium flux – FluxOR thallium flux, CHO cells, duplicates, confirmation (AID 493007;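 active = potentiation averaged over duplicate wells exceeding buffer-only control mean by more than 3 SD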); settings: KCNQ1 cell line, FluxOR thallium flux fluorescence, at 10 µM; active compounds read high, % of reference activator effect, buffer zero
Sequence of Potassium voltage-gated channel subfamily KQT member 1 (Homo sapiens) (P51787 whole entry, looked up): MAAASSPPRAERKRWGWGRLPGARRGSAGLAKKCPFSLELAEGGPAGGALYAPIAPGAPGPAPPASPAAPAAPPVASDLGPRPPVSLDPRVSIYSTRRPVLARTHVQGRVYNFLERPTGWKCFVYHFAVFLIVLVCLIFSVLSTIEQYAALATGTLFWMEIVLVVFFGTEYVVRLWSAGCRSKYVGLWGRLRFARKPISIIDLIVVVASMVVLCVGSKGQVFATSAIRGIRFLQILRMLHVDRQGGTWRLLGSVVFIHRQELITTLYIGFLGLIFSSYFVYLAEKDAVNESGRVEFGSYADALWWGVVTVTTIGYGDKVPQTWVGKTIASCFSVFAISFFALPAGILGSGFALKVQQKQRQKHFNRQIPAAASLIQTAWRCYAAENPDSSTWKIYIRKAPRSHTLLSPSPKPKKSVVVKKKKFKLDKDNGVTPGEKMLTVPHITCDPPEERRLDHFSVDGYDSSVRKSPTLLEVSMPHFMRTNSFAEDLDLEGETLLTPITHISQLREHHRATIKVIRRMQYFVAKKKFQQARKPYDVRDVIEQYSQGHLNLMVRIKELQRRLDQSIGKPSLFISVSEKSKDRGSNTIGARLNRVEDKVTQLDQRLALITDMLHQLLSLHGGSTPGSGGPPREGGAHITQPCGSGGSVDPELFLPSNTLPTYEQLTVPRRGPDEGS
Outline: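 Material: CHO cells stably expressing the KCNQ1 potassium channel / Times: dye 90 min then compound 20 min, both at room temperature / Detection: kinetic thallium influx fluorescence with FluxOR dye, 10 s baseline, 110 s post-stimulus / Benchmarks: buffer-only wells as 0% and R-L3 activator as 100% / Replicates: each compound tested in duplicate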

[3] = biological target: Potassium voltage-gated channel subfamily KQT member 2 (Rattus norvegicus) (UniProt O88943); assay: KCNQ2 thallium flux enhancement – KCNQ2-CHO-K1 cells, selectivity assay for KCNQ1 potentiator project (AID 493009); settings: FluxOR thallium flux fluorescence, at 10 µM; active compounds read high, scaled: buffer 0, activator control 100;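 note: assay conditions were tuned for KCNQ1 rather than KCNQ2 modulators; signal is max minus min fluorescence divided by baseline after thallium stimulus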
Sequence of Potassium voltage-gated channel subfamily KQT member 2 (Rattus norvegicus) (O88943 whole entry, looked up): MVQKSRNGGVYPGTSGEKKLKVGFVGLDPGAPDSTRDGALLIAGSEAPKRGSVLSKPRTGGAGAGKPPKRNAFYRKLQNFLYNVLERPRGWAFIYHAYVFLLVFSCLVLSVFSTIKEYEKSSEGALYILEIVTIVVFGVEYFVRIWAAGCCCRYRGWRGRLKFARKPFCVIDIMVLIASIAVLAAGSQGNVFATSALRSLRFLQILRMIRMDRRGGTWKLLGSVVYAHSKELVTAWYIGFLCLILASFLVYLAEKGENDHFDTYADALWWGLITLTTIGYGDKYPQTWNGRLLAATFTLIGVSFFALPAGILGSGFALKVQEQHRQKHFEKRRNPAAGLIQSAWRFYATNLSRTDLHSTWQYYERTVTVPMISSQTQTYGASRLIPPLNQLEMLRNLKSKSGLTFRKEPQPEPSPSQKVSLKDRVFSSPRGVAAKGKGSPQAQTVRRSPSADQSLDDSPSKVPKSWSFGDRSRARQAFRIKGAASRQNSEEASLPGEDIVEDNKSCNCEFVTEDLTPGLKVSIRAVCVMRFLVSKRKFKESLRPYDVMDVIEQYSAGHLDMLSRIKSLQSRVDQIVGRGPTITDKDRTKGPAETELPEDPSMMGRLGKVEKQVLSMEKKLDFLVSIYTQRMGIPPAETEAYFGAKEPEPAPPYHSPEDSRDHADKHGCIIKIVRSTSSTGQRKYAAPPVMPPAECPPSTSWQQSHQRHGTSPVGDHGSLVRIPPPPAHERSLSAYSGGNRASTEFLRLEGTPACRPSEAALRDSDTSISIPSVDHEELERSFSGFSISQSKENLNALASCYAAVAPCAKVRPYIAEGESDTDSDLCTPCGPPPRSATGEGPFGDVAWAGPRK

[4] = biological target: Potassium voltage-gated channel subfamily KQT member 1 (Homo sapiens) (UniProt P51787); assay: KCNQ1 activators by electrophysiology – IonWorks patch clamp, KCNQ1-CHO cells, orthogonal assay for KCNQ1 potentiator project, confirmation (AID 493184;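 active = current rise at least 3 SD above the untreated control mean in each of two repeat wells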); settings: automated patch clamp current, at 10 µM; active compounds read high
Outline: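 Probe or stimulus: depolarizing pulse to +40 mV from -90 mV; Material: CHO cells carrying KCNQ1; Compound: one dose, 10 µM final; Signal: automated voltage clamp, amphotericin B perforated patch; Read-out basis: percent current increase versus pre-compound level; Buffer or medium: pH 7.4 external bath; Replication: duplicates.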

[5] = biological target: Potassium voltage-gated channel subfamily E member 1 (Homo sapiens) + Potassium voltage-gated channel subfamily KQT member 1 (Homo sapiens) (UniProt P15382+P51787); assay: KCNQ1-E1 channel activation – thallium flux, CHO-K1 KCNQ1/E1 cells, selectivity assay for KCNQ1 potentiator project, confirmation (AID 493186;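 active = mean duplicate activation above the buffer control mean plus 5 SD of those controls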); settings: FluxOR thallium flux, at 10 µM; active compounds read high
Sequence of Potassium voltage-gated channel subfamily E member 1 (Homo sapiens) + Potassium voltage-gated channel subfamily KQT member 1 (Homo sapiens) (P51787 whole entry, looked up): as the sequence (P51787 whole entry, looked up) above
Outline: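 system = KCNQ1/E1-expressing stable CHO-K1 cell line | doses = single compound concentration per well | times = dye 90 min, compound 20 min, room temperature | measured by = FluxOR Tl+ flux fluorescence, kinetic read | evaluation = fluorescence rise relative to baseline, as percent of R-L3 response above buffer | controls = buffer and R-L3 | replicates = duplicate wells per compound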

Measured: potentiation

O=C(CNC(=S)NC(=O)c1ccc(Br)o1)c1ccccc1
inactive: all assays above

COc1ccc(Cl)cc1C(=O)NNC(=S)NC(=O)c1cc(-c2ccccc2)nc2ccccc12
inactive: all assays above

O=C(NCCCN1CCCC1)c1ccc2c(c1)N(Cc1ccccc1)CCS2
inactive: all assays above

CCOC(=O)c1c(C)[nH]sc1=S
active: [2] 18%
inactive: all other assays above

Cc1ccc(C)c(Cn2c(O)c(N=NC(=S)Nc3ccccc3F)c3ccccc32)c1
inactive: all assays above

Cc1cccc(NC(=O)C2CCCN2S(=O)(=O)c2ccc(Cl)cc2)n1 (stereo not given)
inactive: all assays above

Cc1ccc(-n2c(C)cc(/C=N/NC(=O)c3ccncc3)c2C)c(C)c1
inactive: all assays above

O=C(N/N=C/c1ccc([N+](=O)[O-])o1)c1sc2ccccc2c1Cl
inactive: all assays above

CCCn1c(=O)c(C(=O)NNC(=O)c2ccc(Cl)cc2Cl)c(O)c2ccccc21
active: [2] 30% | [3] 154%
inactive: all other assays above

CCOC(=O)COc1cc(-n2c(=S)[nH]c3cc(OC)c(OC)cc3c2=O)c(Cl)cc1Cl
active: [2] 31.5%
inactive: all other assays above

Cc1ccc(-c2ccc(/C=C3\C(=O)ON=C3c3ccccc3)o2)c([N+](=O)[O-])c1
active: [2] 29%
inactive: all other assays above

CCOC(=O)c1c(N)sc(C(C)=O)c1C
inactive: all assays above

Cc1cc(C(=O)CCl)c(C)n1-c1cccc([N+](=O)[O-])c1
inactive: all assays above

Cc1ccc(C(=O)CSc2nnc3c4ccccc4nc(C(C)(C)C)n23)cc1
inactive: all assays above

CCCCc1ccc(-c2csc(/C(C#N)=C/c3ccco3)n2)cc1
active: [2] 132%
inactive: all other assays above

O=C(N/N=C/c1ccc(-c2ccccc2)o1)c1ccccc1O
active: [2] 31%
inactive: all other assays above

Cc1sc2ncnc(N3CCN(Cc4ccccc4)CC3)c2c1-c1ccccc1
active: [2] 184%
inactive: all other assays above

COc1cc(OC)cc(C(=O)N2CC(=O)Nc3ccccc32)c1
inactive: all assays above

CCc1ccc(-c2ccc3nnc(SC)n3n2)cc1
inactive: all assays above

CCc1cc(=O)oc2cc(OC(C)C(=O)NCC(O)c3ccccc3)c(Cl)cc12 (stereo not given)
inactive: all assays above

CCCn1c(N)c(C(=O)CSc2nc3ccccc3c(=O)n2Cc2ccccc2)c(=O)[nH]c1=O
inactive: all assays above

Cc1ccc(S(=O)(=O)/N=C(\N)Nc2nc(C)c3ccccc3n2)cc1
inactive: all assays above

O=C(NC(=S)Nc1ccc(CN2CCOCC2)cc1)c1ccc(-c2cccc(Cl)c2)o1
active: [2] 64% | [3] 144%
inactive: all other assays above

COc1ccc(C2c3ccc4ccccc4c3Oc3ncn(CCN4CCOCC4)c(=N)c32)cc1OC (stereo not given)
inactive: all assays above

O=C(CC(c1ccccc1)c1ccccc1)Nc1ncn[nH]1
inactive: all assays above

S=c1[nH]nc(-c2ccco2)n1/N=C/c1ccc(Br)s1
inactive: all assays above

O=C(NC1CCCC1)C(c1cccnc1)N(C(=O)c1csnn1)c1ccccc1 (stereo not given)
active: [2] 27%
inactive: all other assays above

COC(=O)c1sccc1NC(=O)CSc1ccccc1NS(=O)(=O)c1cc(Cl)ccc1Cl
inactive: all assays above

O=C(NC(=S)Nc1ccccc1N1CCOCC1)c1ccc(-c2cc(Cl)ccc2Cl)o1
inactive: all assays above
